Results from article PMC2745822 (The Journal of pharmacology and experimental therapeutics, 2008).

What was measured:
[1] = target: T1, M2 mAChR (Homo sapiens, UniProt P08172); experiment: Calcium mobilization selectivity assay, CHO K1 cells expressing M2-Gqi5; type: cell-based; details: 30 µM compound
T1 sequence (P08172 1-466): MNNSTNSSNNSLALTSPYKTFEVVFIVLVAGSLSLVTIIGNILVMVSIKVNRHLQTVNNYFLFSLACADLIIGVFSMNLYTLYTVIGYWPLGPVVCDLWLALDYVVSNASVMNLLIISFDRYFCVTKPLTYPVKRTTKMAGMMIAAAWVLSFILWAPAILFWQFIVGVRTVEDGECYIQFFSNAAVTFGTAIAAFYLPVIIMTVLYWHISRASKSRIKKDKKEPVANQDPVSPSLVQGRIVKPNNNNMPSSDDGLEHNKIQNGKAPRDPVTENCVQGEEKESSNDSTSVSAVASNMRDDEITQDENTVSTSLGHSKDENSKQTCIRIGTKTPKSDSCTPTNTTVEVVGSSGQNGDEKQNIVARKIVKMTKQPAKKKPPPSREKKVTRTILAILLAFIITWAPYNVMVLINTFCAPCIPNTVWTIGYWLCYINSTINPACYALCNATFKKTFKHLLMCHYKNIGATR
In short: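 CHO K1 cells stably co-expressing human M2 and chimeric Gqi5, grown with 500 µg/ml hygromycin B. Seeded 60,000 cells/well and kept overnight in antibiotic-free medium at 37°C/5% CO2. Loaded with 2 µM Fluo-4 AM for 45 min at 37°C in HBSS/HEPES/probenecid buffer, pH 7.4. […] Three independent experiments.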

[2] = target: T2, M5 mAChR (Homo sapiens, UniProt P08912); experiment: Calcium mobilization selectivity assay, CHO K1 cells expressing M5; type: cell-based; details: 30 µM compound
T2 sequence (P08912 1-532): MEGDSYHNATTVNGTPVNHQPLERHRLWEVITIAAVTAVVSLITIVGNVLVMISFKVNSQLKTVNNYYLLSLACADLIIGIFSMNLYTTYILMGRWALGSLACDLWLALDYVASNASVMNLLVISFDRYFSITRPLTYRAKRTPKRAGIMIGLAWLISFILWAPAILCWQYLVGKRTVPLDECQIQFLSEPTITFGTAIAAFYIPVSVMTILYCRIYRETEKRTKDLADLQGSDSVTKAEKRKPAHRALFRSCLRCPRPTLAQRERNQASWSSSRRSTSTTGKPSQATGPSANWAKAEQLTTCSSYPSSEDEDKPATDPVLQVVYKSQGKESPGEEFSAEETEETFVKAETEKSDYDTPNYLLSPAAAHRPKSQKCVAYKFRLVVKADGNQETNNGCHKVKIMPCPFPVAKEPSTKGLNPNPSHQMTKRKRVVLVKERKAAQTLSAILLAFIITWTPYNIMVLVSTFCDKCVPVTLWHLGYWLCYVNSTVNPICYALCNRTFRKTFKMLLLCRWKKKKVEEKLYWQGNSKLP
In short: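 CHO K1 cells stably expressing rat M1 or human M3 or M5, coupled through endogenous Gq. Seeded 50,000 cells/well and held overnight in antibiotic-free medium at 37°C/5% CO2. Loaded with 2 µM Fluo-4 AM for 45 min at 37°C in HBSS/20 mM HEPES/2.5 mM probenecid, pH 7.4. […] Three independent experiments.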

[3] = target: T3, M1 (Homo sapiens, UniProt P11229); experiment: Millipore GPCR Profiler functional screen, M1; type: cell-based; details: full agonist CRC
T3 sequence (P11229 1-460): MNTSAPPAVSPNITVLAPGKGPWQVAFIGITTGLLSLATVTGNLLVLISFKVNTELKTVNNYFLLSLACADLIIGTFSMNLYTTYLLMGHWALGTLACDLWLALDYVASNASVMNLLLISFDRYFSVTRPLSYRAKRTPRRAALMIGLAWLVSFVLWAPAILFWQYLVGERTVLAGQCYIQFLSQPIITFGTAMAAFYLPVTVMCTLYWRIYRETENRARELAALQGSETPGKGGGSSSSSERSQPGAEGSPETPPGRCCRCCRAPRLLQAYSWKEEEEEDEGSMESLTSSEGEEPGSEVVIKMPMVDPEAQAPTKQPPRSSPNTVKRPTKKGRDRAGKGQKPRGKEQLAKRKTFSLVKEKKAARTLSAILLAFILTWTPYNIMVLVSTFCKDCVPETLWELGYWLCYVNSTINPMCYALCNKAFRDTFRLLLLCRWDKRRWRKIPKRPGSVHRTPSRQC

[4] = log P; type: physicochemical
[5] = Formulation into homogeneous dosing solution; type: physicochemical; details: vehicles acceptable for in vivo studies
In short: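 Test compound was jet-milled to uniform nanoparticles before vehicle formulation. It was then dissolved at 56.6 mg/ml in 10% Tween 80 in double-deionized water, with pH adjusted to about 7.0 using 1 N NaOH. The mixture was sonicated until a uniform homogeneous solution formed, for intraperitoneal dosing.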

[6] = test system: amphetamine-induced hyperlocomotion in rats; experiment: Amphetamine-induced hyperlocomotion; type: in vivo, rat; details: 56.6 mg/kg i.p., 30-min pretreatment; 1 mg/kg s.c. amphetamine; 60 min
[7] = target: T4, human M4 muscarinic receptor (Homo sapiens, UniProt P08173)
T4 sequence (P08173 1-479): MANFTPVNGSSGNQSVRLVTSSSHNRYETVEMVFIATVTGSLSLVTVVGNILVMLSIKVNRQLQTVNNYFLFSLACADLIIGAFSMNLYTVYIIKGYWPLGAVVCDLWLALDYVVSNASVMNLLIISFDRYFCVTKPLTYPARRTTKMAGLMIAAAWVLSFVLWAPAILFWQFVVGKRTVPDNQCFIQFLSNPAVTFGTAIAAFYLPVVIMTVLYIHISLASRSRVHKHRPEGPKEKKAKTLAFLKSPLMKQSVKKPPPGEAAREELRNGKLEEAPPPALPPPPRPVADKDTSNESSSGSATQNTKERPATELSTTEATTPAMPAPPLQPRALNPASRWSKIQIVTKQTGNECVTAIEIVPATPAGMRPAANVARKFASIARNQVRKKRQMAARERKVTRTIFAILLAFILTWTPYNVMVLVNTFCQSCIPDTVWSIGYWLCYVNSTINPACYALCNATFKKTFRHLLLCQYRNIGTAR

Cc1cc(C)c2c(N)c(C(=O)NCc3ccc4c(c3)OCO4)sc2n1 [VU0152099, 3-amino-N-(benzo[d][1,3]dioxol-5-ylmethyl)-4,6-dimethylthieno[2,3-b]pyridine carboxamide]
shift in the ACh CRC at M2-Gqi5 [1]: No shift in the ACh CRC was observed | shift in the ACh CRC at M5 [2]: No shift in the ACh CRC was observed | potentiator activity at M1 [3]: had no potentiator activity at M1 | log P [4]: 3.65 | formulation into homogeneous dosing solution [5]: afforded homogeneous dosing solutions in multiple vehicles acceptable for in vivo studies | effect on amphetamine-induced hyperlocomotion [6]: produced robust decreases in amphetamine-induced hyperlocomotion | leftward shift in the ACh CRC ([7]; 10 µM compound): ≈ 30 fold | maximal response to ACh ([7]; in presence of compound): approximately 130%
